Molecular target: T1, Corticotropin-releasing factor receptor 1 (Rattus norvegicus, UniProt P35353)
T1 sequence (P35353 whole entry): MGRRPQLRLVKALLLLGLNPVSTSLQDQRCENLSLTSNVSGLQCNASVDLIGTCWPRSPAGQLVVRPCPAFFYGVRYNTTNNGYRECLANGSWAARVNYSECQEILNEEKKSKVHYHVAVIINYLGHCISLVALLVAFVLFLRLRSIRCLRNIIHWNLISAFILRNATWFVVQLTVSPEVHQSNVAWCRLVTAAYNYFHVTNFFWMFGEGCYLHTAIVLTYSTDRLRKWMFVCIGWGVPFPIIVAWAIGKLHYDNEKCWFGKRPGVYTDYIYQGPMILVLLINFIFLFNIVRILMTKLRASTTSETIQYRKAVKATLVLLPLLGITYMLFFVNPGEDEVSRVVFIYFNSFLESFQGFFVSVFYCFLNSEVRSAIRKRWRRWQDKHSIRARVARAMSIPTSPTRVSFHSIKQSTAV
Assay: Inhibition of [125I]- Ovine CRF binding to rat frontal cortex corticotropin releasing factor 1 receptor
Type: tissue-based
Details: not given
Summary of the method: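 Frozen rat frontal cortex homogenate (25 μg/well) in 50 mM HEPES pH 7.0 with 10 mM MgCl₂, 2 mM EGTA, protease inhibitors, 0.005% Triton X-100, bacitracin and 0.1% ovalbumin. Bound ligand collected by filtration on PEI-treated filters and gamma counted. Nonspecific binding defined with 1 μM DMP696.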

| Structure (SMILES) | IC50 |
| --- | --- |
| CCCC(COC)n1c(CC)nc2c1C(=O)N(C)CN2c1ccc(Cl)cc1Cl (stereo not drawn) | 0.043 µM |
| CCc1nc2c(n1Cc1ccc(OC)cc1)C(=O)N(C)CN2c1ccc(Cl)cc1Cl | 0.456 µM |
| CCc1nc2c(n1Cc1ccccc1C)C(=O)N(C)CN2c1ccc(Cl)cc1Cl | 0.458 µM |
| CCCC(CCC)n1c(CC)nc2c1C(=O)N(C)CN2c1ccc(C(C)C)cc1Cl | 0.05 µM |
| CCc1nc2c(n1COCc1ccccc1)C(=O)N(C)CN2c1ccc(Cl)cc1Cl | 0.86 µM |
| CCc1nc2c(n1C(CC)C(C)C)C(=O)N(C)CN2c1ccc(C(C)C)cc1Cl (stereo not drawn) | 0.555 µM |
| CCCC(CCC)n1c(CC)nc2c1C(=O)N(C)C(C)N2c1ccc(Cl)cc1Cl (stereo not drawn) | 0.383 µM |
| CCCC(CCC)n1c(CC)nc2c1C(=O)N(C)C(CC)N2c1ccc(Cl)cc1Cl (stereo not drawn) | 0.626 µM |
| CCCC(CCC)n1c(CC)nc2c1C(=O)N(C)CN2c1ccc(Cl)cc1 | 0.173 µM |
| CCCC(CCC)n1c(CC)nc2c1c(=O)n(C)c(=O)n2-c1ccc(Cl)cc1Cl | 0.075 µM |
| CCCC(CCC)n1c(CC)nc2c1C(=O)N(C)CN2c1c(C)cc(C)cc1C | 0.022 µM |
| CCc1nc2c(n1Cc1ccc(-c3ccccc3)cc1)C(=O)N(C)CN2c1ccc(Cl)cc1Cl | 0.324 µM |
| CCCC(CCC)n1cnc2c1C(=O)N(C)CN2c1ccc(Cl)cc1Cl | 0.898 µM |
| CCCC(CCC)n1c(CC)nc2c1C(=O)N(C)CN2c1ccc(OC)cc1Cl | 0.027 µM |
| CCc1nc2c(n1Cc1ccccc1C)C(=O)N(C)CN2c1ccc(OC)cc1Cl | 0.875 µM |

Next, values leading:

| IC50 | Structure (SMILES) |
| --- | --- |
| 0.014 µM | CCc1nc2c(n1C(CC)C1CC1)C(=O)N(C)CN2c1ccc(Cl)cc1Cl (stereo not drawn) |
| 0.026 µM | CCc1nc2c(n1C(C)C1CCC1)C(=O)N(C)CN2c1ccc(Cl)cc1Cl (stereo not drawn) |
| 0.112 µM | CCc1nc2c(n1C(CC)CC)C(=O)N(C)CN2c1ccc(Cl)cc1Cl |
| 0.051 µM | CCc1nc2c(n1C(CC)C(C)C)C(=O)N(C)CN2c1ccc(Cl)cc1Cl (stereo not drawn) |
| 0.018 µM | CCCCC(CC)n1c(CC)nc2c1C(=O)N(C)CN2c1ccc(Cl)cc1Cl (stereo not drawn) |
| 0.055 µM | CCc1nc2c(n1C(C)C1CC1)C(=O)N(C)CN2c1ccc(Cl)cc1Cl (stereo not drawn) |
| 0.0054 µM | CCCC(CCC)n1c(CC)nc2c1C(=O)N(C)CN2c1ccc(Cl)cc1Cl |
| 0.01 µM | CCCC(C1CC1)n1c(CC)nc2c1C(=O)N(C)CN2c1ccc(Cl)cc1Cl (stereo not drawn) |
| 0.006 µM | CCc1nc2c(n1C(C1CC1)C1CC1)C(=O)N(C)CN2c1ccc(Cl)cc1Cl |
| 0.052 µM | CCCC(C)n1c(CC)nc2c1C(=O)N(C)CN2c1ccc(Cl)cc1Cl (stereo not drawn) |
| 0.113 µM | CCc1nc2c(n1C(CC)C1CC1)C(=O)N(C)CN2c1ccc(OC)cc1Cl (stereo not drawn) |

Tested on: not listed separately
Assay: Inhibition of CRF-stimulated cAMP production in human Y-79 retinoblastoma cells
Type: functional, cell-based
Details: Y79
Summary of the method: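 Human Y-79 retinoblastoma cells, 20 000/well in HBSS with 2 mM CaCl₂, 5 mM MgCl₂, 20 mM HEPES and 1 mM IBMX. Antagonist (typically 0.01–10 000 nM) preincubated 30 min at 37 °C, then 1 nM CRF added for 30 min at 37 °C. cAMP read by HTRF against a cAMP standard curve. Percent inhibition of CRF-induced cAMP determined in triplicate; basal cAMP without CRF also measured.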

| IC50 | Structure (SMILES) |
| --- | --- |
| 0.0242 µM | CCCC(CCC)n1c(CC)nc2c1C(=O)N(C)CN2c1ccc(Cl)cc1Cl |
| 0.0144 µM | CCc1nc2c(n1C(C1CC1)C1CC1)C(=O)N(C)CN2c1ccc(Cl)cc1Cl |
